Reference: ChEMBL document CHEMBL2146419, “Effects of polyphenol compounds on influenza A virus replication and definition of their mechanism of action” (Bioorg Med Chem, 2012)
Calls of active or inactive are those of the source. No cut-off for these calls is given here.

Columns and labels:
Influenza A virus [1] = assay: Antiviral activity against Influenza virus A/Puerto Rico/8/34 H1N1 infected in dog MDCK cells at 20 ug/mL incubated for 2 hrs post-infection followed by compound washout measured after 24 hrs by hemagglutininating unit assay; format: functional, organism-based; conditions: A/Puerto Rico/8/1934(H1N1)
Procedure, shortened: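 Compound added to PR8-infected MDCK cells immediately after virus challenge, then removed at 2, 4, 6, 8 or 24 h p.i. Supernatant virus yield was measured by HAU at 24 h p.i. and expressed as a percentage of DMSO-treated control infected cells. Means of two experiments, each in duplicate.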

Influenza A virus [2] = assay: Antiviral activity against Influenza virus A/Puerto Rico/8/34 H1N1 infected in dog MDCK cells assessed as reduction in matrix protein 1 expression at 20 ug/mL after 24 hrs by immunoblotting analysis relative to control; format: functional, A/Puerto Rico/8/1934(H1N1); set-up: scale not given: the % may be the effect or the level left
Procedure, shortened: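 PR8-infected MDCK cells, untreated or treated, were lysed at 24 h. Homogenates were run on 12% gels under reducing conditions, blotted to nitrocellulose and probed with goat polyclonal anti-influenza antibodies. Densitometry was expressed as the ratio of each viral protein to actin, relative to untreated infected cells.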

Question: With `O=C1/C(=C/c2ccc(O)c(O)c2)COC/C1=C\c1ccc(O)c(O)c1` as the compound, how does the Activity (Influenza A virus [1]) read?
Answer: Its Activity is “inactive”.

Question: What about the Activity (Influenza A virus [2]) of the same compound?
Answer: Its Activity is 62%.
